In the library only some 2.4% were active in any assay of this set; here they are far more common.
M18AAP inhibitor = PfM18AAP enzyme inhibition; AID 1822; hit rate 1.2% among 290,000; inhibition, % at 7.35 µM; recombinant PfM18AAP, H-Glu-NHMec fluorogenic cleavage;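 active = inhibition above the campaign mean inhibition over all tested compounds plus 3 SD, cut at about 28% in these data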;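 note: 0% = plate median of test compound wells and 100% = 2 mM ZnCl2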
HGIII-sPLA2 inh = Inhibits HGIII-sPLA2 liposome hydrolysis, primary screen | inhibition, % at 12.2 µM | Q9NZ20 | AID 743126 | hit rate 0.56% among 370,000 | QFRET BODIPY PC-A2 liposome hydrolysis, fluorescence;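 active = inhibition above mean plus 3 SD of compounds lying within the high and low control bounds, cut at about 19% in these data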;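 note: 0% = median of test compound wells and 100% = no enzyme DMSO wells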
Target sequence (Q9NZ20 whole entry, looked up): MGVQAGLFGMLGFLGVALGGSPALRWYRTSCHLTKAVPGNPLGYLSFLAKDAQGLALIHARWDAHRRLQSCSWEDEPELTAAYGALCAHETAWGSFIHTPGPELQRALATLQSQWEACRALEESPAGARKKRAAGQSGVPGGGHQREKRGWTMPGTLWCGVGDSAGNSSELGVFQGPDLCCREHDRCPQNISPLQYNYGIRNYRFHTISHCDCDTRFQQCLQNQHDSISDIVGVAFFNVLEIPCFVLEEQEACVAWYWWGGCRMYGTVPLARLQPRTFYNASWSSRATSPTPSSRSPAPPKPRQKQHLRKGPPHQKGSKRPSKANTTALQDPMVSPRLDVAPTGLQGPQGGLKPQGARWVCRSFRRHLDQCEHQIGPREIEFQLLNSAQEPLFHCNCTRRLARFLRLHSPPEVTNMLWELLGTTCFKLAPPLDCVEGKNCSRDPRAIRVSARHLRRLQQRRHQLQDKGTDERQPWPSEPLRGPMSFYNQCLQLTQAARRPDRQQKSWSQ
VIM-2 inh = inhibitors of Pseudomonas aeruginosa VIM-2 metallo-beta-lactamase; purified VIM-2, nitrocefin hydrolysis, epi-absorbance fluorescence; inhibition, % at 5.6 µM; hit rate 0.89% among 290,000; AID 1527;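 active = inhibition above the mean of all tested compounds plus 3 SD, cutoff set per screening run, cut at about 7.5% in these data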;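 note: red hydrolysis product quenches plate fluorescence so inhibitors raise well fluorescence; 0% = enzyme with DMSO and 100% = DMSO without enzyme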
IMP-1 inh = inhibitors of Pseudomonas aeruginosa IMP-1 metallo-beta-lactamase; hit rate 0.45% among 290,000; inhibition, % at 5.6 µM; purified IMP-1, nitrocefin hydrolysis, epi-absorbance fluorescence; AID 1556;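 active = inhibition above the mean plus 3 SD of all compounds in the same screening run, cut at about 4.5% in these data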;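 note: 0% = IMP-1 with DMSO and 100% = DMSO wells lacking enzyme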
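System: purified IMP-1 / Input: IMP-1 dispensed at 0.2 nM / Medium: 50 mM HEPES pH 7.1, 50 µM ZnSO4, 0.05% Brij 35 / Timing: 15 min enzyme–compound preincubation, then 25 min nitrocefin reaction, 25 °C / Technique: plate fluorescence quenching by hydrolysis product, ex 480/em 530 nm / Repeats: singlicate testing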
hGIII sPLA2 conf = human GIII-sPLA2 inhibition, confirmation. shares compounds with HGIII-sPLA2 inh. recombinant hGIII-sPLA2, BODIPY PC-A2 QFRET fluorescence. inhibition, % at 12.2 µM. hit rate 34% among 2,000;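 active = mean inhibition across triplicates above the hit cutoff set in the earlier primary screen, cut at about 19% in these data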;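 note: 0% = enzyme with DMSO and 100% = DMSO wells lacking enzyme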
535nm interf = 535nm fluorescence interference, HGIII-sPLA2 counter-screen; hit rate 8.5% among 2,000; AID 743282; shares compounds with HGIII-sPLA2 inh; BODIPY FL product fluorescence interference, QFRET; inhibition, % at 12.2 µM;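 active = average inhibition above the solvent-only control mean plus 3 SD, cut at about 6% in these data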;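 note: 0% = DMSO with substrate plus product and 100% = DMSO with substrate alone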
BODIPY interf DR = 535nm optical interference dose response, HGIII-sPLA2 counter-screen; shares compounds with HGIII-sPLA2 inh; BODIPY FL product fluorescence interference, cell-free; IC50, µM; 240 tested, under 10 active; AID 743455;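 active = IC50 at or below 10 µM; inactive = IC50 above 10 µM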
Starred values were filed as active, the others as inactive; / = not tested or not shown.

SMILES	M18AAP inhibitor	HGIII-sPLA2 inh	VIM-2 inh	IMP-1 inh	hGIII sPLA2 conf	535nm interf	others
COC(=O)c1c(NC(=O)c2ccoc2C)sc(C)c1C	-0.9	0.3	-0.6	-1.9	/	/
O=C(NNc1nc(-c2ccccc2)cs1)c1ccc(F)cc1	10.1	36.4*	-4.6	-3.0	45.6*	10.7*
O=C(Cc1cccs1)NNC(=S)NCc1ccc(Cl)cc1	24.9	19.3*	-2.9	-2.8	45.3*	0.2	BODIPY interf DR=>122
Cn1ncc(Br)c1C(=O)N1CCOCC1	-0.2	20.2*	-1.7	-4.7	-5.8	-1.1
c1ccc2c(c1)CCN2CCN1CCc2ccccc21	4.1	-3.0	-1.2	0.2	/	/
O=C(NCCCN1CCCC1=O)c1ccc(CNS(=O)(=O)c2ccc(F)cc2)cc1	-11.8	71.6*	-1.9	0.3	-1.1	-10.2
O=C(COc1ccc(Br)cc1)NNC(=O)Cc1ccc(S(=O)(=O)N2CCOCC2)s1	/	-62.4	/	/	/	/
Cc1c(Cc2ccccc2)sc(NC(=O)C(C)(C)C)c1C(N)=O	3.0	-9.2	0.4	0.0	/	/
CN1CCN(c2ccc3c(c2)Oc2ccccc2CN(Cc2cn(Cc4ccccc4C(F)(F)F)nn2)S3(=O)=O)CC1	/	-9.3	/	/	/	/
Cc1ccccc1S(=O)(=O)N1CCCc2nc(-c3ccc(Br)cc3)ccc21	/	0.4	/	/	/	/
Cc1ccc(C)c(NC(=S)NNC(=O)c2csc(C)c2C)c1	-7.5	20.8*	-3.9	-2.3	37.7*	0.7	BODIPY interf DR=>122
CCOC(=O)c1sc(NC(=S)NC(=O)c2ccco2)nc1C	5.0	27.1*	-0.7	-0.9	14.6	1.7
O=C(NCCN1CCOCC1)c1cc(Cl)ccc1Cl	-3.0	9.1	-1.6	-3.6	/	/
O=C1C2CCCCN2C(=O)N1CCCN1CCN(c2ccc(F)cc2)CC1 (centres undefined)	-6.5	/	-0.9	-1.2	/	/
COc1cccc(Nc2nc(C(N)CO)cs2)n1 (centres undefined)	/	21.0*	/	/	11.8	-5.9
Cc1ccc(/C=N/n2c(-c3cccnc3)n[nH]c2=S)s1	18.9	28.0*	-1.2	-3.7	19.3*	-4.0
Cc1ccccc1/C=N/n1c(-c2cc(-c3ccccc3)n[nH]2)n[nH]c1=S	7.4	26.1*	-2.2	-4.7	-69.7	5.8
O=C1N/C(=N\N=C\c2cccs2)SC1Cc1cccc(Cl)c1Cl (centres undefined)	4.0	19.6*	-1.7	-1.1	-11.3	-3.5
CCc1nc2c(OCc3ccc(C#N)cc3)cccn2c1N(C)C(=O)C(C)C	/	-4.7	/	/	/	/
CCCCn1c(Cc2ccccc2)n[nH]c1=S	8.5	14.0	-1.6	-3.2	/	/
CC(Sc1ccc(Cl)cc1)C(=O)NNC(=O)c1ccccc1O (centres undefined)	11.2	23.4*	-5.0	0.6	7.3	-3.2
Cc1ccc2c(c1)C(=O)C(=O)N2Cc1ccc(Cl)cc1	/	20.8*	/	/	23.0*	0.8
C[C@@H]1C[C@@H]2O[C@H]2CCCCC(=O)Cc2cc(O)cc(O)c2C(=O)O1	/	9.8	/	/	/	/
CCc1ccccc1NC(=O)N1CCCC(CCC(=O)N(C)CCc2ccccn2)C1 (centres undefined)	1.6	2.6	-0.3	-2.2	/	/
CCN(CC)c1ccc(-c2n[nH]c(=S)n2-c2ccccc2)cc1	9.2	19.5*	-2.4	-1.2	44.2*	4.6	BODIPY interf DR=>122
SMILES	M18AAP inhibitor	HGIII-sPLA2 inh	VIM-2 inh	IMP-1 inh	hGIII sPLA2 conf	535nm interf	others
CC1CC(C)CN(CCCNC(=O)c2ccc3c(c2)NC(=O)C(N2CCCCC2)S3)C1 (centres undefined)	-0.6	-2.4	-3.7	-3.8	/	/
CCCOc1ccc(C(=O)NC(=S)Nc2nc3ccc(C)cc3s2)cc1	4.8	/	-4.2	-3.0	/	/
CN1c2ccc([N+](=O)[O-])cc2N(C)C1(C)c1ccccc1 (centres undefined)	7.2	25.4*	-0.5	-3.8	43.5*	8.0*
CSc1nc(NCCOCCO)c2sc3nc(-c4ccco4)c4c(c3c2n1)CCC4	4.8	-7.2	0.9	0.2	/	/
Cc1ccc(NC(=O)NC(=S)NC(=O)c2ccccc2)cc1	19.8	23.3*	-1.2	1.7	-14.1	3.6
COc1cc(/C=N/NC2=NCCCCC2)ccc1O	3.9	0.1	-1.9	-3.2	/	/
O=C(NNc1nc(-c2ccccc2)cs1)c1cccs1	13.1	33.4*	-0.8	-2.6	49.4*	11.5*
CC(C)NC(=O)N[C@@H]1C[C@@H]2O[C@@H](CO)CC[C@@H]2O[C@@H]1CCc1ccc(-c2ccccc2F)cc1	/	-7.1	/	/	/	/

Bioassay records deposited in PubChem by The Scripps Research Institute Molecular Screening Center.
